Shown are actives, neighbours in structure and some others; about 2.5% of the full set was active somewhere.
Env fusion inh: HIV envelope-mediated fusion inhibition; HeLa-JRFL Env/CEM21 cell fusion, luciferase; hit rate 1.1% among 360,000; inhibition, % at 12.3 µM;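 active = mean replicate inhibition score of at least 50 and every replicate individually at or above 50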;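 also: 0% = plate neutral controls and 100% = maraviroc near 300 nM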
FN deposit inh: fibronectin deposition inhibition | AH1F fibroblasts, Alexa488-fibronectin deposition fluorescence, overnight | inhibition, % at 12.6 µM | hit rate 0.086% among 350,000;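 active = mean inhibition across replicates of 30% or more, regardless of how many single replicates reach that level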;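 also: positive control wells lacked labelled fibronectin entirely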
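Assay system: AH1F fibroblast monolayer, labelled fibronectin deposition. Amount: 10000 cells per well. Also added: labelled fibronectin 24 nM. Compound: single-point pinned compound. Incubation: cell attachment 1 h, compound and FN exposure overnight. Detection: fluorescence after three HBSS washes, excitation 485 nm, emission 525 nm. Read-out: inhibition of fibronectin deposition signal.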
EWS-Fli block: EWS/Fli transcriptional activity inhibition; A673 NR0B1-luciferase reporter, viability-normalised; inhibition, % at 12.6 µM; hit rate 0.67% among 350,000; AID 651661;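 active = mean inhibition of at least 50% after viability correction, with every replicate also passing that limit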;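 also: firefly luciferase signal divided by Alamar Blue viability fluorescence both relative to DMSO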
Glyco luc inh: N-linked glycosylation inhibition; reporter increase, % at 12.5 µM; hit rate 0.23% among 360,000; D54 ERlucT glycosylation luciferase reporter, 24 h; percent of 100 nM tunicamycin response; AID 588692;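 active = mean luciferase reporter signal, scaled so untreated is 0 and the glycosylation-blocking control 100, at or above a set limit in every replicate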;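 also: luciferase carries N-glycosylation sites so blocking glycosylation raises the light; 0% = median of neutral control wells and 100% = median of 100 nM tunicamycin wells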
PAX8 inh HTS: PAX8 transcriptional activity inhibition; RMG-I TPO-luciferase reporter, SteadyGlo, 24 h; inhibition, % at 12.6 µM; AID 652154; hit rate 1.2% among 360,000;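 active = mean replicate inhibition at least 60% with every replicate also reaching 60%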;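 also: luciferase light reporting Pax8 driven TPO promoter activity; plate controls were median of neutral control wells for no effect and mitoxantrone controls for full effect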
AF4-AF9 inh: inhibitors of human MLL-AF4/AF9 interaction; AlphaScreen, biotin-AF4 peptide binding to FLAG-AF9; inhibition, % at 10 µM; hit rate 0.47% among 350,000;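 active = every replicate reaching a set inhibition limit, whatever the replicate mean, cut at about 25% in these data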;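 also: 0% = plate neutral control median and 100% = total signal loss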
Target sequence (P42568 whole entry, looked up): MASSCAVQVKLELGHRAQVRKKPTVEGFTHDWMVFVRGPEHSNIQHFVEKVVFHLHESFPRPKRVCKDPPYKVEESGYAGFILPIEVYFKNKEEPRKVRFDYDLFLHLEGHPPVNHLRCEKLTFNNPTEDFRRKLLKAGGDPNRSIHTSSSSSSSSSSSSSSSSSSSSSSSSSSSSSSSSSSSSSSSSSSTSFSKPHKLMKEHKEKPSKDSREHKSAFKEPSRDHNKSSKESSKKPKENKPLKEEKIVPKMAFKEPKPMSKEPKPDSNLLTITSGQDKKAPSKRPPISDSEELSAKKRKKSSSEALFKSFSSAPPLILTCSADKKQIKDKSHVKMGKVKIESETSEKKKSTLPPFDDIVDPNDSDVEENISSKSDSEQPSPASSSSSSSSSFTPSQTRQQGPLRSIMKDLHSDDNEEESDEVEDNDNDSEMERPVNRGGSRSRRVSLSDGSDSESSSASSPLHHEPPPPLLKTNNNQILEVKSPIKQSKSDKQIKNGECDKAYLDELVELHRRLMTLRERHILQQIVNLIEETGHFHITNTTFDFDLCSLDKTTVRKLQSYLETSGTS
An asterisk follows results filed as active; ? = inconclusive; · = no result shown; ! = not confirmed by another sample; [ ] = another dose, or the depositor's remark.

SMILES	Env fusion inh	FN deposit inh	EWS-Fli block	Glyco luc inh	PAX8 inh HTS	AF4-AF9 inh
CCOC(=O)C1=C(COC(=O)c2ccco2)NC(=O)NC1CC (stereo not given)	-5.5	7.4	0.6	0.9	-4.8	29.3*
CC(C)CCOC(=O)C[N+](C)(C)CCOC1CC2CCC1(C)C2(C)C (stereo not given)	76.3*	5.1	0.3	5.0	23.6	3.8
COc1cc(C(=O)Nc2ccc(C)cc2)c2ccccc2n1	-340.4	-8.1	54.2*	16.7	33.1	-7.0
COc1ccc(CN(C)C[C@@H]2OCCCC[C@H](C)Oc3ccc(NC(=O)Nc4cccc5ccccc45)cc3C(=O)N([C@H](C)CO)C[C@H]2C)cc1	32.1[16.7 µM]	·	3.2	·	79.6*	11.6
C[C@@H](NC(=O)[C@@H]1[C@@H](CO)[C@@H]2Cn3c(ccc(-c4ccncc4)c3=O)[C@H]1N2C)c1ccccc1	·	·	-2.2	·	0.5	-4.3
CC(=O)CSc1nnc(-c2ccc3c(c2)OCO3)o1	-47.1	-6.1	·	-14.7	-4.7	·
Oc1ccccc1C=NCCN=Cc1ccccc1O	2.2	11.9	0.7	1.3	34.5	-3.5
NCC[C@H]1CC[C@H](NC(=O)CCN2CCCCC2)[C@@H](CO)O1	-7.5[16.7 µM]	6.5	-5.0	·	-5.7	27.9*
CC(C)CC(COCc1cccc(C(F)(F)F)c1)N1CCN(C(=O)c2cccc(C(F)(F)F)c2)CCC1=O (stereo not given)	66.7*	13.0	11.3	-1.6	29.8	-4.4
COc1ccc(CNc2ccc(Br)cc2)cc1	-8.8	1.0	-99.8	-8.7	-44.1	-0.9
CCSc1nc(-c2ccccc2)nc(C(Cl)Cl)n1	80.6*	1.8	49.8	-13.4	96.4*	6.0
O=C1[C@H](Cc2ccccc2)NCCCC[C@@H](c2ccc(Cl)cc2)N1Cc1ccc(Cl)cc1	-19.2	12.0	11.3	-6.5	9.0	-0.3
COc1ccccc1N1CCN(Cc2cc(Br)c(O)c3ncccc23)CC1	-6.2	22.1	30.8	-1.7	100.0*	26.8*
COc1ccccc1S(=O)(=O)N(C)C[C@@H]1Oc2cc(C#CCC3CCCC3)ccc2S(=O)(=O)N([C@H](C)CO)C[C@@H]1C	29.9[16.7 µM]	-4.3	27.8	·	64.1*	0.5
COc1ccc(S(=O)(=O)N(C)C[C@H]2OCCCC[C@H](C)Oc3ccc(NS(=O)(=O)c4ccc(Cl)cc4)cc3C(=O)N([C@@H](C)CO)C[C@@H]2C)cc1	·	-12.2	-5.1	·	22.6	-0.3
Cn1c(=N)n(CC(=O)c2ccc(Cl)c(Cl)c2)c2ccccc21	-55.1	0.1	73.4*	-18.0	56.8	0.2
COc1ccc(NC(=O)C(=O)NCCC2CCCCN2S(=O)(=O)c2ccccc2)cc1 (stereo not given)	19.1	-1.1	52.1*	17.7	41.2	-2.2
COCCn1c(SC(C)C(=O)NC2CCCCC2C)nc2ccccc2c1=O (stereo not given)	75.3*	0.5	2.0	0.7	·	5.8
Cc1ccc(Cl)cc1N1CCN(C(=O)CSc2nnc3n2C(C)(C)Cc2ccccc2-3)CC1	76.3*	·	·	-3.4	-15.9	·
COc1ccc(CN(C)C[C@@H]2Oc3ccc(NC(=O)Cn4cnnn4)cc3CC(=O)N([C@@H](C)CO)C[C@@H]2C)cc1	·	·	-1.0	·	13.9	-1.2
C[C@H](CO)N1C[C@H](C)[C@H](CN(C)Cc2ccc(Cl)c(Cl)c2)OCCCC[C@H](C)Oc2ccc(NC(=O)Nc3ccc(C(F)(F)F)cc3)cc2C1=O	?	·	3.8	·	88.4*	-14.1
Cc1ccc(S(=O)(=O)Nc2ccc3c(c2)nc(CCN2CCN(c4ccccn4)CC2)n3C)cc1	5.7	-1.6	13.3	-7.3	21.0	3.5
COc1ccccc1C#Cc1ccc2c(c1)O[C@H](CN(C)Cc1ccccc1)[C@@H](C)CN([C@@H](C)CO)S2(=O)=O	23.5[16.7 µM]	·	10.2	·	·	0.2
Clc1ccc2nnc(Cl)n2n1	-1.8	3.0	7.5	-1.0	20.9	-6.0
C[C@@H]1CN([C@H](C)CO)C(=O)Cc2cc(NC(=O)NC3CCCCC3)ccc2O[C@@H]1CN(C)Cc1ccc2c(c1)OCO2	·	·	·	·	19.3	4.8
SMILES	Env fusion inh	FN deposit inh	EWS-Fli block	Glyco luc inh	PAX8 inh HTS	AF4-AF9 inh
COc1ccccc1S(=O)(=O)N(C)C[C@H]1Oc2cc(C#CCC(C)C)ccc2S(=O)(=O)N([C@@H](C)CO)C[C@@H]1C	14.6[16.7 µM]	·	16.1	·	·	2.9
CC(NC(=O)CCn1ccc2cc(S(=O)(=O)N3CCCC3)ccc21)c1ccccc1 (stereo not given)	56.6*	-4.8	4.6	-0.4	-0.9	-5.3
O=C(COc1ccc(/C=N/NC(=O)C(=O)N2CCCCCC2)cc1)Nc1ccccc1Cl	·	-7.1	-41.3	-2.1	78.0*	0.7
COc1cc(/C=N\NC(=O)c2ccc(-c3ccccc3)cc2)cc(OC)c1OC(C)=O	-23.0	5.4	·	10.9	99.6*	-1.4
FC(F)Sc1ccc(-n2c(-c3ccc(Cl)cc3)c[n+]3c2CCC3)cc1	8.6	-5.3	8.7	2.9	67.3*	2.5
O=C(c1cccnc1)N1C[C@@H]2[C@H](c3ccccc31)[C@H](CO)N2C(=O)Nc1cccc(F)c1	·	·	-6.7	·	2.8	-0.8
Cc1noc(C)c1S(=O)(=O)Nc1ccc2c(c1)CC(=O)N([C@H](C)CO)C[C@@H](C)[C@H](CN(C)Cc1ccc3c(c1)OCO3)O2	-20.6[16.7 µM]	·	0.3	·	4.6	-21.0
O=C(C1CC1)N1CC2(C1)[C@@H](c1ccccc1)[C@@H](CO)N2C(=O)c1cccnc1	·	-6.0	26.5	·	·	-6.8
C[C@@H]1CN([C@@H](C)CO)C(=O)c2cccc(NC(=O)Nc3ccc(C(F)(F)F)cc3)c2O[C@H]1CN(C)Cc1ccc(Oc2ccccc2)cc1	69.1*[16.7 µM]	-4.1	6.7	·	·	6.0
Cc1ccc(S(=O)(=O)N(C)C[C@H]2OCc3ccccc3-c3c(n(C)c4ccccc34)C(=O)N([C@@H](C)CO)C[C@@H]2C)cc1	·	5.2	17.3	·	·	-0.4
CCc1[nH]nc2c1C(Cc1ccccc1)C(C#N)=C(N)O2 (stereo not given)	-42.5	3.6	·	0.4	·	·
Clc1cccc(Cc2c(-c3ccco3)nc3c4ccccc4ccn23)c1	6.8	-0.7	10.4	·	35.1	0.8
CCC(=O)Nc1ccc2c(c1)OC[C@@H](C)N(Cc1cccc(F)c1)C[C@H](C)[C@H](OC)CN(C)C2=O	-11.5[16.7 µM]	2.1	-0.3	·	7.3	2.3
CCOCCOC(=O)c1[nH]c2c(c1C)C(=O)CC(c1ccc(OC)c(OC)c1)C2 (stereo not given)	15.7	1.7	15.2	-1.5	-7.9	-4.0

Compound activity from PubChem BioAssay.
